One block for each molecule: values may come before it.
Columns and labels:
[1] = system: CHP-212-R(mix) and resistant monoclonal sublines R1-R6 (heterozygous USP7 V517F); assay: Cell viability assay; conditions: for sensitivity of the resistant cells to other agents: SRB, 3 days exposure (Fig. 1d)
[2] = system: CHP-212.V517F.KI#1 and CHP-212.V517F.KI#2 cells; assay: Cell viability assay; type: cell-based, human; conditions: CHP-212 V517F knock-in vs WT
[3] = system: LNCaP V517F.KI#1 and V517F.KI#2 cells; assay: Cell viability assay; type: cell-based, human; conditions: LNCaP.V517F.KI vs WT
[4] = molecular target: USP7_V517F^CD (Homo sapiens, UniProt Q93009, V517F); assay: Ub-AMC in vitro enzyme assay; type: biochemical; conditions: 50 nM USP7_V517F^CD, up to 0.5 μM USP7-797 or 1 μM FT671
USP7_V517F^CD, sequence (Q93009 208-560 V517F): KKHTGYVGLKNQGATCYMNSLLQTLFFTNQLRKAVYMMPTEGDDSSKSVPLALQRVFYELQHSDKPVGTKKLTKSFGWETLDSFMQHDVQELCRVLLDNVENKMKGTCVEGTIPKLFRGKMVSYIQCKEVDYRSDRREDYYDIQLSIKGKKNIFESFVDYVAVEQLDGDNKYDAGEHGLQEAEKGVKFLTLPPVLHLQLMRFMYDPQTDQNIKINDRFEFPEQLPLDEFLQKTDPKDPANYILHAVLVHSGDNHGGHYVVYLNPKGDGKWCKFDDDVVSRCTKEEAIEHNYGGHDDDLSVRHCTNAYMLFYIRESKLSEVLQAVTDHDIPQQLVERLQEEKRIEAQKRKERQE

[5] = molecular target: V517F^CD (Homo sapiens, UniProt Q93009, V517F); assay: Isothermal titration calorimetry; type: binding; conditions: ITC, compared to the control groups (WT)
V517F^CD, sequence (Q93009 208-560 V517F): as above

[6] = molecular target: V517G^CD (Homo sapiens, UniProt Q93009, V517G); assay: Isothermal titration calorimetry; type: binding; conditions: ITC, USP7_V517G^CD
V517G^CD, sequence (Q93009 208-560 V517G): as the sequence (Q93009 208-560 V517F) above, with F310G counted along it
In short: (§1)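 His-tagged USP7 catalytic-domain mutants were expressed from pET28 in E. coli BL21(DE3), induced with 0.5 mM IPTG overnight at 17 °C, then purified by Ni–NTA and desalting. Protein was titrated with test compound on a MicroCal PEAQ-ITC at 25 °C, using an initial 0.5 μL injection then 20 injections of 2 μL. Kd came from a single-site binding model fit.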

[7] = molecular target: V517A^CD (Homo sapiens, UniProt Q93009, V517A); assay: Isothermal titration calorimetry; type: binding; conditions: ITC
V517A^CD, sequence (Q93009 208-560 V517A): as the sequence (Q93009 208-560 V517F) above, with F310A counted along it
In short: as §1

[8] = molecular target: V517I^CD (Homo sapiens, UniProt Q93009, V517I); assay: Isothermal titration calorimetry; type: binding; conditions: ITC
V517I^CD, sequence (Q93009 208-560 V517I): as the sequence (Q93009 208-560 V517F) above, with F310I counted along it
In short: as §1

[9] = molecular target: V517Y^CD (Homo sapiens, UniProt Q93009, V517Y); assay: Isothermal titration calorimetry; type: binding; conditions: ITC, USP7_V517Y^CD
V517Y^CD, sequence (Q93009 208-560 V517Y): as the sequence (Q93009 208-560 V517F) above, with F310Y counted along it
In short: as §1

[10] = system: CHP-212 R(mix) cells; assay: Cell cycle distribution by flow cytometry; type: cell-based, human; conditions: 24 h treatment
[11] = system: c-caspase-3, c-caspase-7, c-PARP, p53, p21, Rad18, DNMT1, UHRF1 in CHP-212 resistant variants; type: cell-based, human; conditions: resistant variants relative to the parent cells, 48 h, Western blotting
In short: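 CHP-212 parental and resistant cells were treated with test compound, 48 h for caspase-3/-7, cleaved caspases and PARP1, or 24 h for p53, p21, Rad18, DNMT1 and UHRF1. Lysis was in SDS buffer (50 mM Tris-HCl pH 6.8, 2% SDS, 100 mM DTT) with 15 min boiling, followed by SDS-PAGE on 7.5–12.5% gels. Primary antibodies were used at 1:1000 with HRP secondaries. Blots were repeated three times.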

[12] = system: Capan-1.V517F.OE cells; conditions: Capan-1.V517F.OE vs WT.OE
[13] = system: USP4, USP8, USP9X, USP12, USP15, and USP34; conditions: cited from earlier work

SMILES: NS(=O)(=O)OC[C@@H]1C[C@@H](n2ccc3c(N[C@H]4CCc5ccccc54)ncnc32)C[C@@H]1O [MLN4924]
sensitivity of the resistant cells to other agents [1]: maintained sensitivity

inhibition of V517F enzyme activity [4]: failed to inhibit
fold decreased binding affinity of USP7_V517F [5]: 67 fold
affinity compared to wild-type USP7 [6]: remain essentially unchanged
affinity compared to wild-type USP7 [7]: remain essentially unchanged
affinity compared to wild-type USP7 [8]: remain essentially unchanged
affinity compared to wild-type USP7 [9]: decreases significantly
fold higher IC50 [12]: 48 fold
SMILES: O=C(C[C@@H](C(F)F)n1ccc(F)n1)N1CCC(O)(Cn2cnc3c(cnn3-c3ccc(F)cc3)c2=O)CC1 [FT671]
sensitivity reduction [2]: 88–106 fold
sensitivity reduction [3]: 121- to 146 fold
cell-cycle distribution of resistant variants [10]: not profoundly altered
activation of apoptosis-related proteins (c-caspase-3, c-caspase-7, c-PARP) [11]: reduced activation
response of other USP family members to FT671 [13]: resistant
fold reduction in sensitivity / higher IC50 than parental cells ([1]; resistant sublines vs parental CHP-212 cells): 83–213 fold

SMILES: CC[C@]1(O)C[C@H]2CN(CCc3c([nH]c4ccccc34)[C@@](C(=O)OC)(c3cc4c(cc3OC)N(C=O)[C@H]3[C@@](O)(C(=O)OC)[C@H](OC(C)=O)[C@]5(CC)C=CCN6CC[C@]43[C@@H]65)C2)C1 [VCR]
sensitivity of the resistant cells to other agents [1]: maintained sensitivity

SMILES: CC(=O)O[C@H]1C(=O)[C@@]2(C)[C@H]([C@H](OC(=O)c3ccccc3)[C@]3(O)C[C@H](OC(=O)[C@H](O)[C@@H](NC(=O)c4ccccc4)c4ccccc4)C(C)=C1C3(C)C)[C@]1(OC(C)=O)CO[C@@H]1C[C@@H]2O [Taxol]
sensitivity of the resistant cells to other agents [1]: maintained sensitivity

SMILES: COc1cccc2c1C(=O)c1c(O)c3c(c(O)c1C2=O)C[C@@](O)(C(=O)CO)C[C@@H]3O[C@H]1C[C@H](N)[C@H](O)[C@H](C)O1 [Adriamycin]
sensitivity of the resistant cells to other agents [1]: maintained sensitivity

SMILES: COc1ncnc(C2CC2)c1-c1ncc2cnn(Cc3ccc(-c4nc(C(F)(F)F)cn4C(C)C)cc3)c2n1 [KSQ4279]
sensitivity of the resistant cells to other agents [1]: maintained sensitivity

SMILES: CC(C)C[C@H](NC(=O)[C@H](Cc1ccccc1)NC(=O)c1cnccn1)B(O)O [bortezomib]
sensitivity of the resistant cells to other agents [1]: maintained sensitivity
